Values after ≈ are worked out from the molar mass of the structure shown.
Columns and labels:
Assay type in all cases: functional
Enterococcus faecalis = test: Antibacterial activity against Streptococcus faecalis MTCC 3382 after 18 hrs by broth microdilution method; conditions: MTCC 3382, 18 h
Staphylococcus aureus = test: Antibacterial activity against Staphylococcus aureus MTCC 3160 after 18 hrs by broth microdilution method; conditions: MTCC 3160, 18 h
Bacillus subtilis = test: Antibacterial activity against Bacillus subtilis MTCC 297 after 18 hrs by broth microdilution method; conditions: MTCC 297, 18 h
Pseudomonas aeruginosa = test: Antibacterial activity against Pseudomonas aeruginosa MTCC 1034 after 18 hrs by broth microdilution method; conditions: MTCC 1034, 18 h
Klebsiella pneumoniae = test: Antibacterial activity against Klebsiella pneumoniae MTCC 3384 after 18 hrs by broth microdilution method; conditions: MTCC 3384, 18 h
Escherichia coli = test: Antibacterial activity against Escherichia coli MTCC 1089 after 18 hrs by broth microdilution method; conditions: MTCC 1089, 18 h
Candida albicans = test: Antifungal activity against Candida albicans after 48 to 72 hrs by broth microdilution method
Procedure, shortened: (§1)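 Test compounds were prepared as 10 mg/ml DMSO stocks and serially diluted twofold in Sabouraud's dextrose broth over 500, 250, 125, 62.5, 31.25, 16, 8, 4, 2 and 1, alongside fluconazole as reference. Plates were inoculated with 1–5 × 10⁴ cfu/ml and held at 25 °C for 48–72 h. The MIC was the lowest concentration showing no visible growth.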

Aspergillus fumigatus = test: Antifungal activity against Aspergillus fumigatus after 48 to 72 hrs by broth microdilution method; procedure, shortened: as §1
Aspergillus niger = test: Antifungal activity against Aspergillus niger after 48 to 72 hrs by broth microdilution method; procedure, shortened: as §1
Penicillium chrysogenum = test: Antifungal activity against Penicillium chrysogenum after 48 to 72 hrs by broth microdilution method; procedure, shortened: as §1
Mucor = test: Antifungal activity against Mucor fuscus after 48 to 72 hrs by broth micro dilution method; procedure, shortened: as §1
Fusarium oxysporum = test: Antifungal activity against Fusarium oxysporum after 48 to 72 hrs by broth microdilution method; procedure, shortened: as §1

| MIC (Enterococcus faecalis) | MIC (Staphylococcus aureus) | MIC (Bacillus subtilis) | MIC (Pseudomonas aeruginosa) | MIC (Klebsiella pneumoniae) | MIC (Escherichia coli) | MIC (Candida albicans) | MIC (Aspergillus fumigatus) | MIC (Aspergillus niger) | MIC (Penicillium chrysogenum) | MIC (Mucor) | MIC (Fusarium oxysporum) | SMILES |
| --- | --- | --- | --- | --- | --- | --- | --- | --- | --- | --- | --- | --- |
| 8 µg/mL (≈ 20.1 µM) | 4 µg/mL (≈ 10 µM) | 31.2 µg/mL (≈ 78.4 µM) | 125 µg/mL (≈ 314 µM) | 125 µg/mL (≈ 314 µM) | 125 µg/mL (≈ 314 µM) | 8 µg/mL (≈ 20.1 µM) | 8 µg/mL (≈ 20.1 µM) | 4 µg/mL (≈ 10 µM) | 2 µg/mL (≈ 5.02 µM) | 1 µg/mL (≈ 2.51 µM) | 1 µg/mL (≈ 2.51 µM) | Cc1ccc(NS(=O)(=O)c2cc3c(CN=[N+]=[N-])cc(=O)oc3cc2C)cc1C |
| 1 µg/mL (≈ 2.41 µM) | 2 µg/mL (≈ 4.83 µM) | > 500 µg/mL | 62.5 µg/mL (≈ 151 µM) | 16 µg/mL (≈ 38.6 µM) | 62.5 µg/mL (≈ 151 µM) | 16 µg/mL (≈ 38.6 µM) | > 500 µg/mL | 250 µg/mL (≈ 603 µM) | > 500 µg/mL | 62.5 µg/mL (≈ 151 µM) | 1 µg/mL (≈ 2.41 µM) | CCOc1ccc(NS(=O)(=O)c2cc3c(CN=[N+]=[N-])cc(=O)oc3cc2C)cc1 |
| 1 µg/mL (≈ 2.23 µM) | 16 µg/mL (≈ 35.6 µM) | > 500 µg/mL | 1 µg/mL (≈ 2.23 µM) | 1 µg/mL (≈ 2.23 µM) | > 500 µg/mL | 125 µg/mL (≈ 278 µM) | > 500 µg/mL | > 500 µg/mL | 16 µg/mL (≈ 35.6 µM) | 250 µg/mL (≈ 556 µM) | 1 µg/mL (≈ 2.23 µM) | Cc1cc2oc(=O)cc(CN=[N+]=[N-])c2cc1S(=O)(=O)Nc1ccc(Br)cc1 |
| 8 µg/mL (≈ 19.1 µM) | 8 µg/mL (≈ 19.1 µM) | 4 µg/mL (≈ 9.55 µM) | 1 µg/mL (≈ 2.39 µM) | 8 µg/mL (≈ 19.1 µM) | > 500 µg/mL | 31.2 µg/mL (≈ 74.6 µM) | 16 µg/mL (≈ 38.2 µM) | 16 µg/mL (≈ 38.2 µM) | 4 µg/mL (≈ 9.55 µM) | 16 µg/mL (≈ 38.2 µM) | 1 µg/mL (≈ 2.39 µM) | Cc1ccc(NS(=O)(=O)c2cc3c(CN=[N+]=[N-])cc(=O)oc3cc2C)cc1Cl |

Reference: ChEMBL document CHEMBL1154876, “Synthesis and antimicrobial studies on novel sulfonamides containing 4-azidomethyl coumarin” (2010)
